This note sets out measurements from ChEMBL document CHEMBL4699436, “Scaffold diversity for enhanced activity of glycosylated inhibitors of fungal adhesion” (RSC Med Chem, 2020).

Data set [1] concerns Candida albicans. The data set can be described thus: Anti-adherence activity against Candida albicans serotype B assessed as displacement of adhered yeast cells on BECs at 13.8 mM incubated for 90 mins after preincubation of yeast cells with BECs by crystal violet staning based microscopic method relative to PBS control after second filtration. The class given is functional, organism-based. An outline of the steps: (§1)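 C. albicans MEN (serotype B, corneal clinical isolate) was grown overnight to stationary phase in YEPD at 30 °C and 200 rpm, washed, and resuspended in PBS at 1 × 10^8 cells per mL. Buccal epithelial cells were scraped from healthy volunteers, washed, and held at 5 × 10^5 per mL. Yeast and BECs (50:1) were co-incubated first. The BECs with adherent yeast were collected on a 30 μm polycarbonate membrane, then re-incubated with compound for 90 min. Yeast on 200 BECs were counted after crystal violet staining. Control 1 was PBS. Control 2 was the PBS-treated count after the second filtration, to account for physical detachment. Three independent occasions; mean ± SEM.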

A short description of data set [2]: Toxicity against Candid albicans serotype B assessed as reduction in fungal growth at 0.0133 to 3.4 mM. To be noted: candida albicans, 3400 µM; dose 0.0133-3.4 mM.
Data set [3] has as its system Candida albicans. The data set can be described thus: Anti-adherence activity against Candida albicans serotype B assessed as fungal adhesion to human BECs at 13.8 mM co- incubated for 90 mins with yeast cells and BECs by crystal violet staning based microscopic method relative to control. As to conditions: 1.5 h. The class given is functional. An outline of the steps: (§2)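 Yeast (C. albicans MEN, stationary phase, washed, 1 × 10^8 per mL in PBS) were co-incubated with volunteer BECs at 50:1, with compound present, in 2 mL at 30 °C and 200 rpm for 90 min. Unattached yeast were removed on a 30 μm membrane with two PBS washes. Cells were heat-fixed and stained with crystal violet, and adherent yeast on 200 BECs were counted microscopically. PBS control. Three independent occasions; mean ± SEM.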

The test system of data set [4] is Candida albicans. The data set can be described thus: Anti-adherence activity against Candida albicans serotype B assessed as reduction in fungal adhesion to human BECs at 13.8 mM preincubated with yeast cells for 90 mins followed by twice washout with PBS followed by BECs addition by crystal violet staning based microscopic method relative to control. The class given is functional. To be noted: 1.5 h. The procedure, abridged: (§3)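 Pre-treatment (exclusion) format. Stationary-phase C. albicans MEN in PBS were incubated with compound for 90 min, washed twice with PBS, and resuspended in 1 mL PBS. They were then mixed 50:1 with volunteer BECs for 90 min at 30 °C and 200 rpm. After 30 μm membrane filtration and crystal violet staining, yeast attached to 200 BECs were counted. PBS control. Three independent occasions; mean ± SEM.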

Data set [5] relates to Candida albicans. The data set can be described thus: Anti-adherence activity against Candida albicans serotype B assessed as displacement of adhered yeast cells on BECs at 13.8 mM incubated for 90 mins after preincubation of yeast cells with BECs by crystal violet staning based microscopic method relative to PBS control. Format: functional, organism-based. The procedure, abridged: as §1

The test system of data set [6] is Candida albicans. The data set can be described thus: Anti-adherence activity against Candida albicans serotype B assessed as reduction in yeast adhesion to human BECs at 13.8 mM preincubated for 90 mins with BECs followed by twice washout with PBS followed by yeast cells addition by crystal violet staning based microscopic method relative to control. Format: functional. As to conditions: 1.5 h. An outline of the steps: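 Reverse exclusion format. Buccal epithelial cells were pre-treated with compound at 13.8 mM before exposure to the yeast (C. albicans MEN, stationary phase, in PBS). Adherence was measured by membrane filtration, crystal violet staining, and microscopic counting of yeast on 200 BECs. Three independent occasions; mean ± SEM.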

The subject of data set [7] is Candida albicans. The data set can be described thus: Anti-adherence activity against Candida albicans serotype B assessed as displacement of adhered yeast cells on human BECs at 138 uM incubated for 90 mins after preincubation of yeast cells with BECs by crystal violet staning based microscopic method relative to PBS control. The class given is functional, organism-based. The procedure, abridged: as §1

Data set [8] relates to Candida albicans. The data set can be described thus: Anti-adherence activity against Candida albicans serotype B assessed as displacement of adhered yeast cells on BECs at 138 uM incubated for 90 mins after preincubation of yeast cells with BECs by crystal violet staning based microscopic method relative to PBS control after second filtration. The class given is functional, organism-based. The procedure, abridged:
as §1

In data set [9] the test system is Candida albicans. The data set can be described thus: Anti-adherence activity against Candida albicans serotype B assessed as fungal adhesion to human BECs at 138 uM co-incubated for 90 mins with yeast cells and BECs by crystal violet staning based microscopic method relative to control. The class given is functional. As to conditions: 1.5 h. The procedure, abridged:
as §2

Data set [10] deals with Candida albicans. The data set can be described thus: Anti-adherence activity against Candida albicans serotype B assessed as fungal adhesion to human BECs at 1.38 mM co-incubated for 90 mins with yeast cells and BECs by crystal violet staning based microscopic method relative to control. As to conditions: 1.5 h. Format: functional. An outline of the steps:
as §2

In data set [11] the test system is Candida albicans. The data set can be described thus: Anti-adherence activity against Candida albicans serotype B assessed as reduction in fungal adhesion to human BECs at 0.138 to 1.38 mM preincubated with yeast cells for 90 mins followed by twice washout with PBS followed by BECs addition by crystal violet staning based microscopic method relative to control. As to conditions: dose mM 0.138-1.38, 1.5 h. The class given is functional. An outline of the steps:
as §3

SMILES strings stand for the structures.

Turning to `O=C(NCc1cn([C@@H]2O[C@H](CO)[C@H](O)[C@H](O)[C@H]2O)nn1)[C@@H]1[C@H](C(=O)NCc2cn([C@@H]3O[C@H](CO)[C@H](O)[C@H](O)[C@H]3O)nn2)[C@@H]2C=C[C@H]1C2`, the inhibition is 34% in data set [1] and 45% in data set [5]. Moreover, the Activity entry in data set [2] is on record as “Non-Toxic”. Further, the “Fungal adhesion relative to control” value in data set [3] amounted to 61%. In data set [4], the inhibition at 13800 µM came to 65%.
In the case of `O=c1c(NCc2cn([C@@H]3O[C@H](CO)[C@H](O)[C@H](O)[C@H]3O)nn2)c(NCc2cn([C@@H]3O[C@H](CO)[C@H](O)[C@H](O)[C@H]3O)nn2)c1=O`, the Activity result in [2] was “Non-Toxic”. Besides, in [3], the “Fungal adhesion relative to control” value was 83%. The values for the inhibition at 13800 µM in [6] and in data set [4] were 12% and 27%, respectively.
Take `O=C1[C@@H]2[C@H](C(=O)N1Cc1cn([C@@H]3O[C@H](CO)[C@H](O)[C@H](O)[C@H]3O)nn1)[C@@H]1C=C[C@H]2C1`: the inhibition in data set [1] worked out at 7%; in [5], 23%. Moreover, the “Fungal adhesion relative to control” value in data set [3] turned out to be 83%. Further, in data set [4], the inhibition at 13800 µM worked out at 43%.
As for `O=c1c(NCc2cn([C@@H]3O[C@H](CO)[C@H](O[C@@H]4O[C@H](CO)[C@H](O)[C@H](O)[C@H]4O)[C@H](O)[C@H]3O)nn2)c(NCc2cn([C@@H]3O[C@H](CO)[C@H](O[C@@H]4O[C@H](CO)[C@H](O)[C@H](O)[C@H]4O)[C@H](O)[C@H]3O)nn2)c1=O`, the figures for the inhibition in data set [1] and in data set [5] were 25% and 39%, respectively. In [3], the “Fungal adhesion relative to control” value is 64%. The values for the inhibition at 13800 µM in data set [6] and in data set [4] were 15% and 34%, respectively.
On to `O=c1c(NCc2cn(CCO[C@@H]3O[C@H](CO)[C@H](O)[C@H](O)[C@H]3O)nn2)c(NCc2cn(CCO[C@@H]3O[C@H](CO)[C@H](O)[C@H](O)[C@H]3O)nn2)c1=O`, for which the inhibition in data set [1] came to 21%; in data set [5], 35%. The Activity result in data set [2] was “Non-Toxic”. Also, the “Fungal adhesion relative to control” value in data set [3] is reported as 69%. Also, the inhibition at 13800 µM was found to be 19% in [6] and 33% in [4].
As to `CCC(=O)Nc1cc(C(=O)NCc2cn([C@@H]3O[C@H](CO)[C@H](O)[C@H](O)[C@H]3O)nn2)cc(C(=O)NCc2cn([C@@H]3O[C@H](CO)[C@H](O)[C@H](O)[C@H]3O)nn2)c1`, the inhibition in [1] came to 31%; in data set [7] it was 56%; in data set [8], 36%; in [5], 42%. Besides, the Activity entry is on record as “Non-Toxic” in data set [2], 65% in data set [9] and 74% in data set [10]. Further, in [3], the “Fungal adhesion relative to control” value was found to be 59%. Besides, the values for the inhibition at 13800 µM in data set [6] and in data set [4] were 22% and 42%, respectively.
As for `O=C(NCc1cn([C@@H]2O[C@H](CO)[C@H](O)[C@H](O)[C@H]2O)nn1)[C@H]1[C@H](C(=O)NCc2cn([C@@H]3O[C@H](CO)[C@H](O)[C@H](O)[C@H]3O)nn2)[C@H]2C=C[C@@H]1C2`, the inhibition came out at 7% in [1] and 23% in [5]. In data set [3], the “Fungal adhesion relative to control” value is listed as 62%. In [4], the inhibition at 13800 µM was 46%.
For the compound `O=C(NCc1cn([C@@H]2O[C@H](CO)[C@H](O)[C@H](O)[C@H]2O)nn1)c1ccc(C(=O)NCc2cn([C@@H]3O[C@H](CO)[C@H](O)[C@H](O)[C@H]3O)nn2)cc1`, the inhibition in data set [7] was 63%; in data set [8], 48%. The Activity result in data set [2] is “Non-Toxic”; in data set [9] it was 56%; in data set [10] it was 74%. Also, the “Fungal adhesion relative to control” value in data set [3] came out at 38%. Further, in data set [11], the “inhibition (INH)” value is “<=61%”. The inhibition at 13800 µM in [4] was 33.5%.
